Key:
[1] = test system: A549; assay: Antiproliferative activity against human A549 cells after 72 hrs by SRB assay; assay type: functional, cell-based; conditions: A549, 72 h
[2] = test system: MDA-MB-231; assay: Antiproliferative activity against human MDA-MB-231 cells after 72 hrs by SRB assay; assay type: functional, cell-based; conditions: MDA-MB-231, 72 h
[3] = test system: MCF7; assay: Antiproliferative activity against human MCF7 cells after 72 hrs by SRB assay; assay type: functional, cell-based; conditions: MCF7, 72 h
[4] = test system: KB; assay: Antiproliferative activity against human KB cells after 72 hrs by SRB assay; assay type: functional, cell-based
[5] = Antiproliferative activity against human KBVIN cells after 72 hrs by SRB assay; assay type: functional, cell-based
[6] = test system: Human immunodeficiency virus 1; assay: Antiviral activity against HIV1 NL4-3 infected in human MT4 cells assessed as inhibition of viral replication after 3 days by luciferase reporter gene assay; assay type: functional, organism-based
Method in brief: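 MT4 cells (1 × 10^5 cells/mL) infected with HIV-1 NL4-3 Nanoluc-sec reporter virus at 50 TCID50/well alongside a range of compound concentrations (multicycle replication). Supernatants harvested on day 3 post-infection and read for secreted luciferase (Nano-Glo).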

[7] = Selectivity index, ratio of CC50 for human MT4 cells to IC50 for HIV1 NL4-3 infected in human MT4 cells; assay type: toxicity, cell-based; conditions: read-out: Ratio CC50/IC50
Method in brief: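 Selectivity index computed as CC50 (MT4 CytoTox-Glo, 3 days) divided by anti-HIV IC50 (NL4-3 Nanoluc-sec luciferase in MT4, day 3); SI below 5 regarded as no selective activity.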

[8] = Cytotoxicity against human MT4 cells assessed as reduction in cell viability after 3 days by cytoTox-Glo reagent based assay
[9] = Human immunodeficiency virus 1, NL4-3, MT4, 72 h, read-out: IC50

| Structure (SMILES) | IC50 [1] [µM] | IC50 [2] [µM] | IC50 [3] [µM] | IC50 [4] [µM] | IC50 ([6]; mt4) | IC50 [6, 9] [µM] | IC50 [5] [µM] | selectivity ratio [7] | CC50 at 72 h [8] [µM] |
| --- | --- | --- | --- | --- | --- | --- | --- | --- | --- |
| CC(=O)/C=C1/C=C([C@H]2CC[C@@]3(C)[C@@H]4CC[C@H]5C(C)(C)C(=O)C=C[C@@]56C[C@@]46CC[C@]23C)C(=O)N1 | 9.4 | 10 | > 10 | 8 | Not Active |  | 6.9 | < 5 |  |
| Cc1cn([C@H]2C[C@H](N=[N+]=[N-])[C@@H](CO)O2)c(=O)[nH]c1=O [ZIDOVUDINE] |  |  |  |  |  |  |  |  | > 3.74 |
| CO[C@H]1O[C@]2(C=C(C)C(=O)O2)C[C@@H]1[C@H]1CC[C@@]2(C)[C@@H]3CC[C@H]4C(C)(C)C(=O)C=C[C@]45C[C@]35CC[C@]12C | > 10 | > 10 | > 10 | > 10 |  | 2.4 | > 10 | 5.3 | 12.6 |
| CC(=O)O[C@H]1C(=O)[C@@]2(C)[C@H]([C@H](OC(=O)c3ccccc3)[C@]3(O)C[C@H](OC(=O)[C@H](O)[C@@H](NC(=O)c4ccccc4)c4ccccc4)C(C)=C1C3(C)C)[C@]1(OC(C)=O)CO[C@@H]1C[C@@H]2O [PACLITAXEL] | 0.0063 | 0.0081 | 0.0112 |  |  |  | 2.79 |  |  |
| CC1=C[C@@]2(C[C@H]([C@H]3CC[C@@]4(C)[C@@H]5CC[C@H]6C(C)(C)C(=O)C=C[C@@]67C[C@@]57CC[C@]34C)CO2)OC1=O | 8.2 | > 10 | > 10 | > 10 |  |  | > 10 |  |  |
| CC1(C)CC[C@]2(C)CC=C3[C@]4(C)CC[C@H]5C(C)(C)C(=O)CC[C@]5(C)[C@H]4CC[C@@]3(C)[C@@H]2C1 [TARAXERONE] | > 10 | > 10 | > 10 | > 10 |  |  | > 10 |  |  |
| CC(C)=CC(=O)CC(C(=O)O)[C@H]1CC[C@@]2(C)[C@@H]3CC[C@H]4C(C)(C)C(=O)C=C[C@@]45C[C@@]35CC[C@]12C (some centres undefined) | > 10 | > 10 | > 10 | > 10 |  |  | > 10 |  |  |
| CO[C@@H]1O[C@@]2(C=C(C)C(=O)O2)C[C@@H]1[C@H]1CC[C@@]2(C)[C@@H]3CC[C@H]4C(C)(C)C(=O)C=C[C@@]45C[C@@]35CC[C@]12C | 9.1 | > 10 | > 10 | > 10 | Not Active |  | 5.7 | < 5 |  |

Further lines, with some results ahead:

| IC50 [1] [µM] | IC50 [2] [µM] | IC50 [3] [µM] | IC50 [4] [µM] | IC50 ([6]; mt4) | IC50 [6, 9] [µM] | Structure (SMILES) | IC50 [5] [µM] | selectivity ratio [7] | CC50 at 72 h [8] [µM] |
| --- | --- | --- | --- | --- | --- | --- | --- | --- | --- |
| > 10 | > 10 | > 10 | > 10 | Not Active |  | CO[C@H]1O[C@@]2(C=C(C)C(=O)O2)C[C@@H]1[C@H]1CC[C@@]2(C)[C@@H]3CC[C@H]4C(C)(C)C(=O)C=C[C@@]45C[C@@]35CC[C@]12C | > 10 | < 5 |  |
| > 10 | > 10 | > 10 | > 10 |  |  | CC(C)=CC(=O)C[C@@H](C)[C@H]1CC[C@@]2(C)[C@@H]3CC[C@H]4C(C)(C)C(=O)C=C[C@@]45C[C@@]35CC[C@]12C | > 10 |  |  |
| > 10 | > 10 | > 10 | > 10 |  | 0.8 | CC1=C[C@@]2(C[C@H]([C@H]3CC[C@@]4(C)[C@@H]5CC[C@H]6C(C)(C)C(=O)C=C[C@]67C[C@]57CC[C@]34C)CO2)OC1=O | > 10 | 5.8 | 4.6 |
| > 10 | > 10 | > 10 | > 10 | Not Active |  | CC(C)=CC(=O)C[C@@H](C)[C@H]1CC[C@@]2(C)[C@@H]3CC[C@H]4C(C)(C)C(=O)C=C[C@]45C[C@]35CC[C@]12C | 8.4 | < 5 |  |
| 8.9 | > 10 | 10 | > 10 |  |  | CO[C@H]1O[C@]2(C=C(C)C(=O)O2)C[C@@H]1[C@H]1CC[C@@]2(C)[C@@H]3CC[C@H]4C(C)(C)C(=O)C=C[C@@]45C[C@@]35CC[C@]12C | 6.1 |  |  |
